Source: ChEMBL document CHEMBL4477183, “Antimicrobial Peptide from the Wild Bee Hylaeus signatus Venom and Its Analogues: Structure-Activity Study and Synergistic Effect with Antibiotics” (J Nat Prod, 2016)

What was measured:
[1] = system: Staphylococcus aureus; assay: Antimicrobial activity against Staphylococcus aureus clinical isolates from university hospital in Motol assessed as reduction in bacterial growth after 20 hrs by drop diffusion test; assay type: functional
[2] = system: Escherichia coli; assay: Antimicrobial activity against Escherichia coli assessed as reduction in bacterial growth after 20 hrs by […]; assay type: functional
How it was run: (§1)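 Broth microdilution in LB (YPG for C. albicans) with 2-fold serial dilutions, final 0.1–100 μM. Mid-log cells grown 3–5 h at 37 °C were added at about 5 × 10^5 cfu/mL, then incubated 20 h at 37 °C with shaking. A540 was read every 15 min to build growth curves. Medium with cells served as growth control; at least three runs in duplicate.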

[3] = system: Pseudomonas aeruginosa; assay: Antimicrobial activity against Pseudomonas aeruginosa 5482 assessed as reduction in bacterial growth after 20 hrs […]; assay type: functional; conditions: Pseudomonas aeruginosa, 5482, 20 h; how it was run: as §1
[4] = system: Pseudomonas aeruginosa; assay: Antimicrobial activity against Pseudomonas aeruginosa clinical isolates assessed as reduction in bacterial growth after 20 hrs by […]; assay type: functional; how it was run: as §1
[5] = Hemolytic activity in human type RBC after 1 hr; assay type: ADME, cell-based, Erythrocyte; conditions: red blood cells (erythrocytes), read-out: LC50
How it was run: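 Peptides at 2.5–400 μM were incubated with a 4% suspension of human erythrocytes in physiological solution for 1 h at 37 °C, then centrifuged at 250g for 5 min; supernatant A540 was read. Saline-treated cells gave 0% lysis and 0.2% Triton X-100 gave 100%. LC50 is the concentration lysing 50% of cells; duplicates in at least two independent experiments.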

[6] = system: Candida albicans; assay: Antifungal activity against Candida albicans assessed as reduction in fungal growth after 20 hrs by […]; assay type: functional; how it was run: as §1
[7] = system: Micrococcus luteus; assay: Antimicrobial activity against Micrococcus luteus assessed as reduction in bacterial growth after 20 hrs by […]; assay type: functional; how it was run: as §1
[8] = system: Bacillus subtilis; assay: Antimicrobial activity against Bacillus subtilis assessed as reduction in bacterial growth after 20 hrs by […]; assay type: functional; how it was run: as §1
[9] = system: Staphylococcus aureus; assay: Antimicrobial activity against Staphylococcus aureus 6271 assessed as reduction in bacterial growth after 20 hrs by broth microdilution assay; conditions: Staphylococcus aureus, 6271, 20 h
[10] = system: Staphylococcus epidermidis; assay: Antimicrobial activity against Staphylococcus epidermidis assessed as reduction in bacterial growth after 20 hrs by broth microdilution assay
[11] = system: Staphylococcus aureus; assay: Antimicrobial activity against Staphylococcus aureus clinical isolates from Liberec regional hospital assessed as reduction in bacterial growth after 20 hrs by broth microdilution assay
[12] = system: Pseudomonas aeruginosa; assay: Antimicrobial activity against Pseudomonas aeruginosa clinical isolates assessed as FIC index in presence of tetracycline after 20 hrs by drop diffusion test; assay type: functional
[13] = system: Pseudomonas aeruginosa; assay: Antimicrobial activity against Pseudomonas aeruginosa clinical isolates assessed as FIC index in presence of rifampicin after 20 hrs by drop diffusion test; assay type: functional
[14] = system: Staphylococcus aureus; assay: Antimicrobial activity against Staphylococcus aureus clinical isolates assessed as FIC index in presence of amoxicillin after 20 hrs by drop diffusion test; assay type: functional

Q: With H-GILSSLWKKPKKIIAK-NH2 as the substance, how does the MIC [1] read?
A: > 100 µM

Q: And the MIC [2]?
A: > 100 µM

Q: What about the MIC [3] of the same substance?
A: 98 µM

Q: And the MIC [4]?
A: > 100 µM

Q: What about the HC50 at 1 h [5] of the same substance?
A: > 400 µM

Q: And the MIC [6]?
A: > 100 µM

Q: What about the MIC [7] of the same substance?
A: 5.8 µM

Q: And the MIC [8]?
A: 49 µM

Q: And the MIC [9]?
A: > 100 µM

Q: What about the MIC [10] of the same substance?
A: > 100 µM

Q: And the MIC [11]?
A: > 100 µM

Q: For H-GIMISLMKKLAAHIAK-NH2, which MIC [1] is on record?
A: 65 µM

Q: What about the MIC [2] of the same substance?
A: 12 µM

Q: What about the MIC [3] of the same substance?
A: 47 µM

Q: And the MIC [4]?
A: > 100 µM

Q: What about the HC50 at 1 h [5] of the same substance?
A: 320 µM

Q: What about the MIC [6] of the same substance?
A: 12 µM

Q: What about the MIC [7] of the same substance?
A: ≤ 3 µM

Q: What about the MIC [8] of the same substance?
A: ≤ 7 µM

Q: What about the MIC [9] of the same substance?
A: 43 µM

Q: And the MIC [10]?
A: 8.8 µM

Q: And the MIC [11]?
A: 35 µM

Q: Which MIC [1] does the source give for H-GIMSSLMKKLAAHIAK-NH2 here?
A: 64 µM

Q: And the MIC [2]?
A: 15 µM

Q: What about the MIC [3] of the same substance?
A: 20 µM

Q: What about the MIC [4] of the same substance?
A: 68 µM

Q: What about the HC50 at 1 h [5] of the same substance?
A: > 400 µM

Q: And the MIC [6]?
A: 18 µM

Q: And the MIC [7]?
A: ≤ 3 µM

Q: What about the MIC [8] of the same substance?
A: ≤ 7 µM

Q: What about the “fractional inhibitory concentration index (FICI)” value [12] of the same substance?
A: 0.56

Q: And the “fractional inhibitory concentration index (FICI)” value [13]?
A: 0.26

Q: And the MIC [9]?
A: 63 µM

Q: And the MIC [10]?
A: 13 µM

Q: And the MIC [11]?
A: 53 µM

Q: For H-GIMSSLMKKLAAHIKK-NH2, which MIC [1] is on record?
A: 90 µM

Q: What about the MIC [2] of the same substance?
A: 20 µM

Q: What about the MIC [3] of the same substance?
A: 23 µM

Q: And the MIC [4]?
A: 46 µM

Q: And the HC50 at 1 h [5]?
A: > 400 µM

Q: And the MIC [6]?
A: 5 µM

Q: And the MIC [7]?
A: ≤ 3 µM

Q: And the MIC [8]?
A: ≤ 7 µM

Q: And the MIC [9]?
A: 85 µM

Q: What about the MIC [10] of the same substance?
A: 11 µM

Q: And the MIC [11]?
A: 77 µM

Q: With H-GIMSSLMKKLAAIIAK-NH2 as the substance, how does the MIC [1] read?
A: 10 µM

Q: And the MIC [2]?
A: 3.6 µM

Q: And the MIC [3]?
A: 8 µM

Q: What about the MIC [4] of the same substance?
A: 17 µM

Q: And the HC50 at 1 h [5]?
A: 93 µM

Q: And the MIC [6]?
A: 8.4 µM

Q: What about the MIC [7] of the same substance?
A: ≤ 3 µM

Q: What about the MIC [8] of the same substance?
A: ≤ 7 µM

Q: And the “fractional inhibitory concentration index (FICI)” value [14]?
A: 0.56

Q: What about the “fractional inhibitory concentration index (FICI)” value [12] of the same substance?
A: 0.76

Q: What about the “fractional inhibitory concentration index (FICI)” value [13] of the same substance?
A: 0.51

Q: What about the MIC [9] of the same substance?
A: 7.2 µM

Q: And the MIC [10]?
A: 5 µM

Q: And the MIC [11]?
A: 10 µM

Q: Which MIC [1] does the source give for H-GIMSSLMKKLKAHIAK-NH2 here?
A: > 100 µM

Q: And the MIC [2]?
A: 30 µM

Q: What about the MIC [3] of the same substance?
A: 26 µM

Q: And the MIC [4]?
A: 47 µM

Q: What about the HC50 at 1 h [5] of the same substance?
A: > 400 µM

Q: What about the MIC [6] of the same substance?
A: 23 µM

Q: And the MIC [7]?
A: ≤ 3 µM

Q: And the MIC [8]?
A: ≤ 7 µM

Q: What about the “fractional inhibitory concentration index (FICI)” value [12] of the same substance?
A: 0.31

Q: What about the “fractional inhibitory concentration index (FICI)” value [13] of the same substance?
A: 0.21

Q: What about the MIC [9] of the same substance?
A: > 100 µM

Q: And the MIC [10]?
A: 16 µM

Q: What about the MIC [11] of the same substance?
A: > 100 µM

Q: For H-GIMSSLMKKLKKHIAK-NH2, which MIC [1] is on record?
A: > 100 µM

Q: And the MIC [2]?
A: 26 µM

Q: And the MIC [3]?
A: 6.4 µM

Q: And the MIC [4]?
A: 17 µM

Q: And the HC50 at 1 h [5]?
A: > 400 µM

Q: What about the MIC [6] of the same substance?
A: 12 µM

Q: And the MIC [7]?
A: ≤ 3 µM

Q: What about the MIC [8] of the same substance?
A: ≤ 7 µM

Q: And the “fractional inhibitory concentration index (FICI)” value [12]?
A: 0.39

Q: And the “fractional inhibitory concentration index (FICI)” value [13]?
A: 0.23

Q: And the MIC [9]?
A: > 100 µM

Q: And the MIC [10]?
A: 10 µM

Q: And the MIC [11]?
A: > 100 µM
